From ChEMBL document CHEMBL4038333, “Nonacidic Farnesoid X Receptor Modulators” (J Med Chem, 2017)
pKd: −log10 of the molar value. Activity calls are given as the source filed them. The calls are words filed in the database; no cut-off is given here.

Legend:
Bile acid receptor = target: T1, Bile acid receptor (Homo sapiens, UniProt Q96RI1); experiment: Binding affinity to FXR (unknown origin) ligand binding domain by ITC assay
T1 sequence (Q96RI1 whole entry): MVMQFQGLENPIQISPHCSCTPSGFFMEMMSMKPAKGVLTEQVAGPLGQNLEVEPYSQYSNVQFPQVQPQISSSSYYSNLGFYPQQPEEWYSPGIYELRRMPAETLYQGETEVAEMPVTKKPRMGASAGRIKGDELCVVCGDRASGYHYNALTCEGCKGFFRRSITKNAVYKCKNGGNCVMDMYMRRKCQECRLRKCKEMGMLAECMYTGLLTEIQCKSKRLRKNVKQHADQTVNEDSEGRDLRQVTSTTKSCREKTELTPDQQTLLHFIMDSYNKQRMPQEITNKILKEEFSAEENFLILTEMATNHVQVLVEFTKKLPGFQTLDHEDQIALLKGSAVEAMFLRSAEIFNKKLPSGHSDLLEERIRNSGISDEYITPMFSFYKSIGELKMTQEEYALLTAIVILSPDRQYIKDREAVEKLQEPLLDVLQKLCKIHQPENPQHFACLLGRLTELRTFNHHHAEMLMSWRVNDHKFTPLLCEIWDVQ

[1] = Lipophilicity, logD of compound at pH 7.4 by LC-MS analysis; assay type: physicochemical; settings: buffer, read-out: logD
HepG2 = experiment: Cytotoxicity against human HepG2 cells up to 100 uM after 48 hrs by WST-1 assay; assay type: cell-based; settings: hepg2, 48 h
[2] = Metabolic stability in human HepG2 cells assessed as compound remaining after 24 hrs by HPLC analysis; assay type: ADME, cell-based; settings: read-out: Stability
[3] = target: G-protein coupled bile acid receptor 1 (Homo sapiens) (UniProt Q8TDU6); experiment: Agonist activity at TGR5 (unknown origin) expressed in HEK293T cells at 1 uM after 12 to 14 hrs by dual-glo luciferase reporter gene assay; assay type: cell-based
In short: (§1)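 Run as a selectivity screen against each listed receptor (14 nuclear receptors plus TGR5), in both agonist and antagonist modes. Test concentration was 1 µM, with n = 3.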

[4] = target: Vitamin D3 receptor (Homo sapiens) (UniProt P11473); experiment: Transactivation of GAL4-tagged human VDR isoform 1 ligand binding domain (119 to 427 residues) expressed in HEK293T cells at 1 uM after 12 to 14 hrs by dual-glo luciferase reporter gene assay; assay type: cell-based; settings: HEK-293T; in short: as §1
[5] = target: Retinoic acid receptor RXR-alpha (Homo sapiens) (UniProt P19793); experiment: Transactivation of GAL4-tagged human RXRalpha ligand binding domain (225 to 462 residues) expressed in HEK293T cells at 1 uM after 12 to 14 hrs by dual-glo luciferase reporter gene assay; assay type: cell-based; settings: HEK-293T; in short: as §1
[6] = target: Oxysterols receptor LXR-alpha (Homo sapiens) (UniProt Q13133); experiment: Transactivation of GAL4-tagged human LXRalpha ligand binding domain expressed in HEK293T cells at 1 uM after 12 to 14 hrs by dual-glo luciferase reporter gene assay; assay type: cell-based; settings: HEK-293T; in short: as §1
[7] = target: Peroxisome proliferator-activated receptor delta (Homo sapiens) (UniProt Q03181); experiment: Transactivation of GAL4-tagged human PPARdelta ligand binding domain expressed in HEK293T cells at 1 uM after 12 to 14 hrs by dual-glo luciferase reporter gene assay; assay type: cell-based; settings: HEK-293T; in short: as §1
[8] = target: Peroxisome proliferator-activated receptor alpha (Homo sapiens) (UniProt Q07869); experiment: Transactivation of GAL4-tagged human PPARalpha ligand binding domain expressed in HEK293T cells at 1 uM after 12 to 14 hrs by dual-glo luciferase reporter gene assay; assay type: cell-based; settings: HEK-293T; in short: as §1
[9] = target: G-protein coupled bile acid receptor 1 (Homo sapiens) (UniProt Q8TDU6); experiment: Antagonist activity at TGR5 (unknown origin) expressed in HEK293T cells at 1 uM after 12 to 14 hrs by dual-glo luciferase reporter gene assay; assay type: cell-based; in short: as §1
[10] = target: Nuclear receptor subfamily 1 group I member 3 (Homo sapiens, UniProt Q14994); experiment: Antagonist activity at GAL4-tagged human CAR isoform 6 ligand binding domain (48 to 324 residues) expressed in HEK293T cells at 1 uM after 12 to 14 hrs by dual-glo luciferase reporter gene assay; assay type: cell-based; settings: hek-293t; in short: as §1
[11] = target: Nuclear receptor subfamily 1 group I member 2 (Homo sapiens, UniProt O75469); experiment: Antagonist activity at GAL4-tagged human PXR isoform 1 ligand binding domain (138 to 434 residues) expressed in HEK293T cells at 1 uM after 12 to 14 hrs by dual-glo luciferase reporter gene assay; assay type: cell-based; settings: hek-293t; in short: as §1
[12] = target: Oxysterols receptor LXR-beta (Homo sapiens) (UniProt P55055); experiment: Antagonist activity at GAL4-tagged human LXRbeta ligand binding domain expressed in HEK293T cells at 1 uM after 12 to 14 hrs by dual-glo luciferase reporter gene assay; assay type: cell-based; settings: HEK-293T; in short: as §1
HeLa [13] = experiment: Selectivity ratio for human FXR expressed in human HeLa cells co-expressing BSEP over TGR5 (unknown origin) expressed in HEK293T cells; assay type: cell-based
HeLa [14] = experiment: Selectivity ratio for human FXR expressed in human HeLa cells co-expressing BSEP over GAL4-tagged human CAR isoform 6 ligand binding domain (48 to 324 residues) expressed in HEK293T cells; assay type: cell-based
HeLa [15] = experiment: Selectivity ratio for human FXR expressed in human HeLa cells co-expressing BSEP over GAL4-tagged human RARgamma isoform 1 ligand binding domain (179 to 454 residues) expressed in HEK293T cells; assay type: cell-based
HeLa [16] = experiment: Selectivity ratio for human FXR expressed in human HeLa cells co-expressing BSEP over GAL4-tagged human RARbeta1 ligand binding domain (177 to 455 residues) expressed in HEK293T cells; assay type: cell-based
HeLa [17] = experiment: Selectivity ratio for human FXR expressed in human HeLa cells co-expressing BSEP over GAL4-tagged human RARalpha1 ligand binding domain (177 to 462 residues) expressed in HEK293T cells; assay type: cell-based
HeLa [18] = experiment: Selectivity ratio for human FXR expressed in human HeLa cells co-expressing BSEP over GAL4-tagged human RXRgamma ligand binding domain (229 to 463 residues) expressed in HEK293T cells; assay type: cell-based
HeLa [19] = experiment: Selectivity ratio for human FXR expressed in human HeLa cells co-expressing BSEP over GAL4-tagged human LXRbeta ligand binding domain expressed in HEK293T cells; assay type: cell-based
HeLa [20] = experiment: Selectivity ratio for human FXR expressed in human HeLa cells co-expressing BSEP over GAL4-tagged human PPARgamma ligand binding domain expressed in HEK293T cells; assay type: cell-based
HeLa [21] = experiment: Selectivity ratio for human FXR expressed in human HeLa cells co-expressing BSEP over GAL4-tagged human PPARalpha ligand binding domain expressed in HEK293T cells; assay type: cell-based
[22] = target: T2, Bile acid receptor (Homo sapiens) (UniProt Q96RI1); experiment: Modulation of FXR in human HepG2 cells assessed as induction of SHP mRNA expression at 10 nM by qRT-PCR analysis; assay type: cell-based
T2 sequence (whole entry): T1 sequence (Q96RI1 whole entry)
In short: (§2)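 HepG2 hepatocarcinoma cells were incubated with the compound at 10 nM. FXR target-gene mRNA was quantified by qRT-PCR (n = 3), with significance at p < 0.05, 0.01 and 0.001.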

[23] = target: T2, Bile acid receptor (Homo sapiens); experiment: Modulation of FXR in human HepG2 cells assessed as suppression of CYP7A1 mRNA expression at 10 nM by qRT-PCR analysis; assay type: cell-based; in short: as §2
[24] = target: T2, Bile acid receptor (Homo sapiens); experiment: Modulation of FXR in human HepG2 cells assessed as suppression of SREBP1c mRNA expression at 10 nM by qRT-PCR analysis; assay type: cell-based; in short: as §2

Chain of G-protein coupled bile acid receptor 1 (Homo sapiens) (Q8TDU6 whole entry, the tested form may be a part, canonical isoform): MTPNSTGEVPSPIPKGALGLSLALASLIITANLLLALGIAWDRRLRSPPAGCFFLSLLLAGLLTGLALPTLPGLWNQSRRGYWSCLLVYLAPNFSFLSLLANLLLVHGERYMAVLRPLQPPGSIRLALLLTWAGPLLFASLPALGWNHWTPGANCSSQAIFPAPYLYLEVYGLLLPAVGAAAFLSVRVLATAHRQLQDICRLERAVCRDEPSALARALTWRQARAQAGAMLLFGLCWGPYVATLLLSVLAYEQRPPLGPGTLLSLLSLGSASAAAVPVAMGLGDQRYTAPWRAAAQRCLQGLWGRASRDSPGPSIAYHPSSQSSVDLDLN
Chain of Oxysterols receptor LXR-beta (Homo sapiens) (P55055 whole entry, the tested form may be a part): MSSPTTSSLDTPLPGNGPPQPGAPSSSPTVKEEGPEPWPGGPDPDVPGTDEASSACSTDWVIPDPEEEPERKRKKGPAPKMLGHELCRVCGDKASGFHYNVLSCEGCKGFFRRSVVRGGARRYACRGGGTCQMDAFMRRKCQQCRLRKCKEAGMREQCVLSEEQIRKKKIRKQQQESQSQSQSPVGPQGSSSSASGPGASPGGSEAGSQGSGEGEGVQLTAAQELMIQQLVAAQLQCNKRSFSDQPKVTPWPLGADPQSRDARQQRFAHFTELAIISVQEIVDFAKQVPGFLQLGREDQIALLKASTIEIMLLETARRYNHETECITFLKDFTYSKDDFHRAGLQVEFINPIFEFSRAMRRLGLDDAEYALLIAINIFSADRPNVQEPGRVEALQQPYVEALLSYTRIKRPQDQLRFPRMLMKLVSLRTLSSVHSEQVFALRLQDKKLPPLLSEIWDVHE
Chain of Nuclear receptor subfamily 1 group I member 3 (Q14994 whole entry, the tested form may be a part, canonical isoform): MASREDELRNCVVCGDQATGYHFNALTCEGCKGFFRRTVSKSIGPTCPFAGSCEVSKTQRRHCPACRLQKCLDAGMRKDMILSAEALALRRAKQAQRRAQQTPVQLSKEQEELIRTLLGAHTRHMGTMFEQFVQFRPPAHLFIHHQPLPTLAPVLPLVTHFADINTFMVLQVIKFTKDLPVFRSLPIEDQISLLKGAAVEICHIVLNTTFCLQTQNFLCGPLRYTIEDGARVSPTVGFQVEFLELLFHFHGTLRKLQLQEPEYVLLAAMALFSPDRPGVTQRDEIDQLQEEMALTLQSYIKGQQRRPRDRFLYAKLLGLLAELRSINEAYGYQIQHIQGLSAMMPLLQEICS
Chain of Nuclear receptor subfamily 1 group I member 2 (O75469 whole entry, the tested form may be a part, canonical isoform): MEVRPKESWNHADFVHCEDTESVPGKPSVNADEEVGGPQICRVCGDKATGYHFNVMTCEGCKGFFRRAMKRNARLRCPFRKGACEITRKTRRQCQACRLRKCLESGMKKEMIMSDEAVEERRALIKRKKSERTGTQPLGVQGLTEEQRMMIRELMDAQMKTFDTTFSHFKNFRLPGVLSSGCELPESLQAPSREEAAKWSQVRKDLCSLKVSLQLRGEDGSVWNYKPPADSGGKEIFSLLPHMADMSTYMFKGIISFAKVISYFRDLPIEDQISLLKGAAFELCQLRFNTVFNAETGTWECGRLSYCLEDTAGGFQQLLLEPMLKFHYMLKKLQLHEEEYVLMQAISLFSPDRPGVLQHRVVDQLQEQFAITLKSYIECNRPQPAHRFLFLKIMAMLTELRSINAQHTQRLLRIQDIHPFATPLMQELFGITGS
Chain of Peroxisome proliferator-activated receptor delta (Homo sapiens) (Q03181 whole entry, the tested form may be a part): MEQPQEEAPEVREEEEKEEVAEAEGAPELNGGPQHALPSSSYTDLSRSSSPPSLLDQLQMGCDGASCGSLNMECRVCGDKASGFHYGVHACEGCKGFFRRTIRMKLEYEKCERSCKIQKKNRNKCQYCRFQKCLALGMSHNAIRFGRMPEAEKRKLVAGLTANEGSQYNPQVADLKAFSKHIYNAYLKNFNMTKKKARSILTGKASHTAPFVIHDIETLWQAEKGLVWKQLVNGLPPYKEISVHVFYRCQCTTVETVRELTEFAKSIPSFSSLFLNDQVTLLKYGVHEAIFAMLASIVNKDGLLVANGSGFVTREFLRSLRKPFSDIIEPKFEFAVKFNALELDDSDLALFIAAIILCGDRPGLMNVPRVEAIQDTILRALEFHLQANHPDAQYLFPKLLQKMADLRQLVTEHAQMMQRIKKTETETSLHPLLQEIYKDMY
Chain of Retinoic acid receptor RXR-alpha (Homo sapiens) (P19793 whole entry, the tested form may be a part): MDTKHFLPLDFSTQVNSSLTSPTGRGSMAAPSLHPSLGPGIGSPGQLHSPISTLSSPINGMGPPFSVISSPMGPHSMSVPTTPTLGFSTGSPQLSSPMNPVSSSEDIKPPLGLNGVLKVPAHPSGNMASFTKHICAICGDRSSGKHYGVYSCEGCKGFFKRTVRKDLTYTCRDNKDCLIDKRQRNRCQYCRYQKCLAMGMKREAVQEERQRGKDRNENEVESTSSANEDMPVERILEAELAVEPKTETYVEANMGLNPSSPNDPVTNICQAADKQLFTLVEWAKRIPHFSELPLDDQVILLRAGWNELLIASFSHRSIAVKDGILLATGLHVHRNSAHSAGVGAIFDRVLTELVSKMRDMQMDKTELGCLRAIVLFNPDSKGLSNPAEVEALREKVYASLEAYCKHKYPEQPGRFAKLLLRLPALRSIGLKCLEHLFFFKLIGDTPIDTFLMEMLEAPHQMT
Chain of Peroxisome proliferator-activated receptor alpha (Homo sapiens) (Q07869 whole entry, the tested form may be a part): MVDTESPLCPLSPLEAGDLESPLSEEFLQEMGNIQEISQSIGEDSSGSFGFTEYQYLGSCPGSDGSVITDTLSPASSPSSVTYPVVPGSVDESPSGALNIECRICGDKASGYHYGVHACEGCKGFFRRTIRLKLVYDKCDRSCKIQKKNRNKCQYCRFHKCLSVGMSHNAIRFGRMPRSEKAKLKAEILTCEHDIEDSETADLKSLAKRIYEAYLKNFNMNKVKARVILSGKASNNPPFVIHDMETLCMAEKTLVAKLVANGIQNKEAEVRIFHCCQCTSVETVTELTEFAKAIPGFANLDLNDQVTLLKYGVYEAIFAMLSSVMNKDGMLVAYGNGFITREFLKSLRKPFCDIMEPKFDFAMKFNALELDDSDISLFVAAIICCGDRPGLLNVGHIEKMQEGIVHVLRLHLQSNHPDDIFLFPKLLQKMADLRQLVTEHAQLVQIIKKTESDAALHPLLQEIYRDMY
Chain of Vitamin D3 receptor (Homo sapiens) (P11473 whole entry, the tested form may be a part, canonical isoform): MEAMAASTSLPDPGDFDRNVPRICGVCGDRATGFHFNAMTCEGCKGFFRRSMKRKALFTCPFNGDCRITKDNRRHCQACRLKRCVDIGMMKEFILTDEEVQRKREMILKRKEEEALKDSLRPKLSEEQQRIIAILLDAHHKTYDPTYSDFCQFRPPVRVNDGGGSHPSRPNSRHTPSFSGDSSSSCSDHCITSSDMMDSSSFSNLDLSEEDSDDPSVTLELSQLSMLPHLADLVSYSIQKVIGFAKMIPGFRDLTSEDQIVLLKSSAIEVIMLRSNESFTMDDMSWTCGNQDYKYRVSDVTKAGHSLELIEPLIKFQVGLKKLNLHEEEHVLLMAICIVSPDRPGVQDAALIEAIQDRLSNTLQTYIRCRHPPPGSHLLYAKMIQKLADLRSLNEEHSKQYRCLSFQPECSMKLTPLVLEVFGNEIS
Chain of Oxysterols receptor LXR-alpha (Homo sapiens) (Q13133 whole entry, the tested form may be a part): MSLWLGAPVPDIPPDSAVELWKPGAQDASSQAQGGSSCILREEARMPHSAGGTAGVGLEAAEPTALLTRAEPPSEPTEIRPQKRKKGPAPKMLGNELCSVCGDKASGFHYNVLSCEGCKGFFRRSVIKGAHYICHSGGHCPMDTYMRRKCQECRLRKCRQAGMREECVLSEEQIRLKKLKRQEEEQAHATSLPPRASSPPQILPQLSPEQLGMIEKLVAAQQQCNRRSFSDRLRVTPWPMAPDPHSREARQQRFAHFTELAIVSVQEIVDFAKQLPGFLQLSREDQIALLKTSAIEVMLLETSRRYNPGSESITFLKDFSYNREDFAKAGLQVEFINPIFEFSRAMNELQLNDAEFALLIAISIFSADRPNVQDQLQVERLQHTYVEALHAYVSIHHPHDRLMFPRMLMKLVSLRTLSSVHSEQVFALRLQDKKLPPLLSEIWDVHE

pKd (Bile acid receptor): 7.43
logD [1]: 1.69
remaining at 24 h [2]: 12%
Activity [3]: inactive
Activity [4]: inactive
Activity [5]: inactive
Activity [6]: inactive
Activity [7]: inactive
Activity [8]: inactive
inhibition [9]: inactive
inhibition (INH) [10]: Not Active
inhibition (INH) [11]: Not Active
inhibition [12]: inactive
Activity [22]: Active
Activity [23]: Active
Activity [24]: Active
SMILES: COc1ccc(CNc2c(-c3cc(Cl)ccn3)nc3ccc(Cl)cn23)cc1
Activity (HepG2): Non-Toxic
Selectivity ratio (HeLa [13]): 3000
Selectivity ratio (HeLa [14]): 3000
Selectivity ratio (HeLa [15]): 3000
Selectivity ratio (HeLa [16]): 3000
Selectivity ratio (HeLa [17]): 3000
Selectivity ratio (HeLa [18]): 3000
Selectivity ratio (HeLa [19]): 3000
Selectivity ratio (HeLa [20]): 3000
Selectivity ratio (HeLa [21]): 3000
